Measurements published in ChEMBL document CHEMBL4376814, “Novel cyclin-dependent kinase 9 (CDK9) inhibitor with suppression of cancer stemness activity against non-small-cell lung cancer” (Eur J Med Chem, 2019).
Active and inactive are the calls of the source. The rule behind the calls is not given here.

Legend:
[1] = molecular target: Serine/threonine-protein kinase 17B (Homo sapiens) (UniProt O94768); assay: Inhibition of recombinant full-length human DRAK2 at 1 uM using KKRPQRRYSNVF as substrate measured after 120 mins in presence of [gamma33P]ATP by scintillation counting method relative to control
A549 = assay: Induction of apoptosis in human A549 cells assessed as activation of caspase 3 at 0.25 to 1 uM after 24 hrs by Western blot analysis; assay type: functional, cell-based
Method in brief: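 A549 or H1299 cells exposed to the indicated concentrations for 24 h. Protein extracts then immunoblotted for apoptosis-pathway proteins (Bcl2, Bim, cleaved caspase 3).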

[2] = molecular target: Tyrosine-protein kinase Fes/Fps (Homo sapiens) (UniProt P07332); assay: Inhibition of recombinant human FES (2 to end residues) at 1 uM using poly(Glu, Tyr) 4:1 as substrate measured after 40 mins in presence of [gamma33P]ATP by scintillation counting method relative to control
[3] = molecular target: Tau-tubulin kinase 2 (Homo sapiens) (UniProt Q6IQ55); assay: Inhibition of recombinant human TTBK2 (1 to 331 residues) at 1 uM using casein as substrate measured after 40 mins in presence of [gamma33P]ATP by scintillation counting method relative to control
Sequence of Tau-tubulin kinase 2 (Homo sapiens) (Q6IQ55 whole entry, the tested form may be a part): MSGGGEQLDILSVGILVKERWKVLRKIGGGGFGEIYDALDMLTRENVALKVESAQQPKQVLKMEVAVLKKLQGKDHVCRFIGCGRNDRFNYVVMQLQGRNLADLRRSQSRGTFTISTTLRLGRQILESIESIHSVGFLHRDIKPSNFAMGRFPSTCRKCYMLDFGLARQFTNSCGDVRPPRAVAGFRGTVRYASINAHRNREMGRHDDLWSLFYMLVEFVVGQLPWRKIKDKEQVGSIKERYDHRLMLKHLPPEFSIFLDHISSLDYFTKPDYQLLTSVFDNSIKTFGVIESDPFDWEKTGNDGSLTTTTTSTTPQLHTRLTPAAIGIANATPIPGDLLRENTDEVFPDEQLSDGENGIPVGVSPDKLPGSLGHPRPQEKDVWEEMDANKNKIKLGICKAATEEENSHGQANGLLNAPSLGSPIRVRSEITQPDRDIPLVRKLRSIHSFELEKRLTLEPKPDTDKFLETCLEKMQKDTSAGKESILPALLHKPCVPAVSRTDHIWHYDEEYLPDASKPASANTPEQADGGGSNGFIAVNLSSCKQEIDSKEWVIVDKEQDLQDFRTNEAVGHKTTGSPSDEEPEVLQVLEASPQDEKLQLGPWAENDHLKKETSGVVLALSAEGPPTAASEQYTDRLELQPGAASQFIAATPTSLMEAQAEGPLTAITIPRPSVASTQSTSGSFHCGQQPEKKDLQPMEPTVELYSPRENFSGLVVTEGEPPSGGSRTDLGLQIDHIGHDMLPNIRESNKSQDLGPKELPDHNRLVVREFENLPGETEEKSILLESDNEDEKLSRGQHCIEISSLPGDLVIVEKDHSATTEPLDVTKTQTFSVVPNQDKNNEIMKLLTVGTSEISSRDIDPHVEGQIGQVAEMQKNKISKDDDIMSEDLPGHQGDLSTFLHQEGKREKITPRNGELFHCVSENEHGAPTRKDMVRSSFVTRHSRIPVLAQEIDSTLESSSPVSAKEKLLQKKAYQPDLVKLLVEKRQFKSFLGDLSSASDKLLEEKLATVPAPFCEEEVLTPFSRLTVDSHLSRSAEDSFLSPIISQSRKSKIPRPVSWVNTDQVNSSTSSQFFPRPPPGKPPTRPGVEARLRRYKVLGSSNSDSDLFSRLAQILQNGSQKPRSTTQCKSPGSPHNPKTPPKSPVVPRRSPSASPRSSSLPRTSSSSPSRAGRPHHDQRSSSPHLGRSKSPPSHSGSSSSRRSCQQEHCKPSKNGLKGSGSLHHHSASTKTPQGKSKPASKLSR

[4] = tested on: Tyrosine-protein kinase ABL1 (Homo sapiens), P00519 [T315I]; assay: Inhibition of recombinant human ABL T315I mutant (27 to end residues) at 1 uM using EAIYAAPFAKKK as substrate measured after 40 mins in presence of [gamma33P]ATP by scintillation counting method relative to control
[5] = molecular target: Protein kinase C delta type (Homo sapiens) (UniProt Q05655); assay: Inhibition of recombinant human PKCdelta (2 to end residues) at 1 uM using ERMRPRKRQGSVRRR as substrate measured after 40 mins in presence of [gamma33P]ATP by scintillation counting method relative to control
[6] = molecular target: Ribosomal protein S6 kinase alpha-5 (Homo sapiens) (UniProt O75582); assay: Inhibition of recombinant human MSK1 (2 to end residues) at 1 uM using GRPRTSSFAEGKK as substrate measured after 40 mins in presence of [gamma33P]ATP by scintillation counting method relative to control
Sequence of Ribosomal protein S6 kinase alpha-5 (Homo sapiens) (O75582 whole entry, looked up): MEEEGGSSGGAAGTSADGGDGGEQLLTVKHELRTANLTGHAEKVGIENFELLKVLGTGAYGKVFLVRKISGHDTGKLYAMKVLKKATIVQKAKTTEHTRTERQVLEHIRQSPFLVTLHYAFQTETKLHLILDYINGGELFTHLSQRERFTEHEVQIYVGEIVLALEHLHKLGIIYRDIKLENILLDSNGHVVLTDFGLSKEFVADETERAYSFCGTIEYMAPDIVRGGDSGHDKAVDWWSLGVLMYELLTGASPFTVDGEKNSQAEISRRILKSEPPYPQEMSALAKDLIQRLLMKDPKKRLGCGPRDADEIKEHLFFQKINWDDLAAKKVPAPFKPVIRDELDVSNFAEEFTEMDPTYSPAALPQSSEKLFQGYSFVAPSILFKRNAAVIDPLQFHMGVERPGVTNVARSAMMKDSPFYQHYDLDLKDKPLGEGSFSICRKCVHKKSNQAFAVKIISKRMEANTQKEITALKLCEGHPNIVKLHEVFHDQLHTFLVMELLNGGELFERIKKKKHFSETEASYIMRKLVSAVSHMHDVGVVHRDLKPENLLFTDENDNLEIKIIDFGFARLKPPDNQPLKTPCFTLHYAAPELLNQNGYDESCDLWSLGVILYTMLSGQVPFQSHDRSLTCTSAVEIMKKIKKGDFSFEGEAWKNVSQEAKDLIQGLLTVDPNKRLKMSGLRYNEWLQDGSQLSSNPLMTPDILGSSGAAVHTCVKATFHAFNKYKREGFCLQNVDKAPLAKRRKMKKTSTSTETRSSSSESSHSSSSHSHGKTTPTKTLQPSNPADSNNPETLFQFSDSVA

[7] = molecular target: Dual specificity protein kinase CLK2 (Homo sapiens) (UniProt P49760); assay: Inhibition of recombinant human CLK2 (138 to end residues) at 1 uM using YRRAAVPPSPSLSRHSSPHQS(p) EDEEE as substrate measured after 40 mins in presence of [gamma33P]ATP by scintillation counting method relative to control
Sequence of Dual specificity protein kinase CLK2 (Homo sapiens) (P49760 whole entry, looked up): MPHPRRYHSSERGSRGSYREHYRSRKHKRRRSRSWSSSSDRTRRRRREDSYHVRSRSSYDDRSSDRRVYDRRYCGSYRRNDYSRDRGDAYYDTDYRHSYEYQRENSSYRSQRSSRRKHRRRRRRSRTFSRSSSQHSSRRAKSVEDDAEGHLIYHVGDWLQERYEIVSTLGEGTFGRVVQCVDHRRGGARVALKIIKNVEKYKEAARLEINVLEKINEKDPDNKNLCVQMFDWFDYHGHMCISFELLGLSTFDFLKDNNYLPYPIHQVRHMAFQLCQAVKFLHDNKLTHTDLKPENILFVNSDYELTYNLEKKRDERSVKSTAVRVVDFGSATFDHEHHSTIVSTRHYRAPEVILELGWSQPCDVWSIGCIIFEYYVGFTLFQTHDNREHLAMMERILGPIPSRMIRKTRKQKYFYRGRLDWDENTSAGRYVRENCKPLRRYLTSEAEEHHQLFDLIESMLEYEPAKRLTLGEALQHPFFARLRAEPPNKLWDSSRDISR
Method in brief: (§1)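 Single-point inhibition at 1 µM was measured in the Eurofins KinaseProfiler panel. Values are the mean of two independent experiments.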

Homo sapiens [8] = species: Homo sapiens; assay: Inhibition of recombinant human MAPKAPK2 A399G mutant (46 to end residues) at 1 uM using KKLNRTLSVA as substrate measured after 40 mins in presence of [gamma33P]ATP by scintillation counting method relative to control; method in brief: as §1
[9] = molecular target: Cyclin-dependent kinase-like 1 (Homo sapiens) (UniProt Q00532); assay: Inhibition of recombinant human CDKL1 (1 to 303 residues) at 1 uM using RRRFRPASPLRGP as substrate measured after 120 mins in presence of [gamma33P]ATP by scintillation counting method relative to control
Sequence of Cyclin-dependent kinase-like 1 (Homo sapiens) (Q00532 whole entry, the tested form may be a part): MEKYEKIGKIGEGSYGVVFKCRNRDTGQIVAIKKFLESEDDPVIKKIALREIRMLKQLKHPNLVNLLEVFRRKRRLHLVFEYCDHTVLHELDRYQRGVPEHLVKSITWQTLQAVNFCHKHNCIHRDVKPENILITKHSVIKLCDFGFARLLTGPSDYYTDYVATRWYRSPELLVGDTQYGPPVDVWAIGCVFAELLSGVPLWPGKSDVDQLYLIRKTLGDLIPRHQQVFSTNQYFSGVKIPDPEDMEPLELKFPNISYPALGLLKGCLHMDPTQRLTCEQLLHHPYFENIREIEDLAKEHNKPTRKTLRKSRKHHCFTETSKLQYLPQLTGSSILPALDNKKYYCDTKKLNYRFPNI

[10] = molecular target: Calcium/calmodulin-dependent protein kinase type IV (Homo sapiens) (UniProt Q16566); assay: Inhibition of recombinant full-length human CaMK4 at 1 uM using calmodulin as substrate measured after 40 mins in presence of [gamma33P]ATP by scintillation counting method relative to control
[11] = tested on: Fibroblast growth factor receptor 1 (Homo sapiens), P11362 [V561M]; assay: Inhibition of recombinant human FGFR1 V561M mutant (456 to 765 residues) at 1 uM using GGEEEEYFELVKKKK as substrate measured after 40 mins in presence of [gamma33P]ATP by scintillation counting method relative to control
Sequence of Fibroblast growth factor receptor 1 (Homo sapiens), P11362 [V561M] (P11362 whole entry V561M, the tested form may be a part): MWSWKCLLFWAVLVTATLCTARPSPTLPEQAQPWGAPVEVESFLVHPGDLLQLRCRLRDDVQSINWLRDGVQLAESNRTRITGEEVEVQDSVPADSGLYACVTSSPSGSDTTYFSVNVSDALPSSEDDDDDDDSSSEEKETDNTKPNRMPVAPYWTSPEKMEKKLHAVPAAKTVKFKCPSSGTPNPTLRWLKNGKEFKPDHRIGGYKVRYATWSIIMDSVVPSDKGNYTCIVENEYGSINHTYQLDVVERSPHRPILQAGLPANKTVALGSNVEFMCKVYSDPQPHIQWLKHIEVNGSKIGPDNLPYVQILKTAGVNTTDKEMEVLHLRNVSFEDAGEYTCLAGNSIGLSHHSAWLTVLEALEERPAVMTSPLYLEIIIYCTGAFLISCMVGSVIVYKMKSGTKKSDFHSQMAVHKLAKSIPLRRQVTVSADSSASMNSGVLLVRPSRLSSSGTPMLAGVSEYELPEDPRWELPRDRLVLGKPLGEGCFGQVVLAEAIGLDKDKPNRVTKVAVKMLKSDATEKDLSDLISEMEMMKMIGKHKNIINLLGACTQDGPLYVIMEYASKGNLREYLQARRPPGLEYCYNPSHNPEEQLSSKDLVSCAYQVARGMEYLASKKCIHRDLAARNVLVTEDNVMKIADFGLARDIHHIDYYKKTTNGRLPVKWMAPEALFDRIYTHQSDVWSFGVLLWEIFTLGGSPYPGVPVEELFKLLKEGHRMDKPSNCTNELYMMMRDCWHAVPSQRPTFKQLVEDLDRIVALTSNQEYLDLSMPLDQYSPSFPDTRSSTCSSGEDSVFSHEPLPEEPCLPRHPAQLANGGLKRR

[12] = molecular target: CDK6/cyclin D3 (Homo sapiens) (UniProt P30281+Q00534); assay: Inhibition of recombinant full-length human CDK6/cyclinD3 at 1 uM using histone H1 as substrate measured after 40 mins in presence of [gamma33P]ATP by scintillation counting method relative to control; assay type: protein-complex assay
Method in brief: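 Percent inhibition of kinase activity at a single compound concentration, measured by the outsourced Eurofins KinaseProfiler panel. Values are the mean of two independent experiments.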

[13] = molecular target: Serine/threonine-protein kinase VRK1 (Homo sapiens) (UniProt Q99986); assay: Inhibition of human VRK1 at 1 uM by radiometric method relative to control
Sequence of Serine/threonine-protein kinase VRK1 (Homo sapiens) (Q99986 whole entry): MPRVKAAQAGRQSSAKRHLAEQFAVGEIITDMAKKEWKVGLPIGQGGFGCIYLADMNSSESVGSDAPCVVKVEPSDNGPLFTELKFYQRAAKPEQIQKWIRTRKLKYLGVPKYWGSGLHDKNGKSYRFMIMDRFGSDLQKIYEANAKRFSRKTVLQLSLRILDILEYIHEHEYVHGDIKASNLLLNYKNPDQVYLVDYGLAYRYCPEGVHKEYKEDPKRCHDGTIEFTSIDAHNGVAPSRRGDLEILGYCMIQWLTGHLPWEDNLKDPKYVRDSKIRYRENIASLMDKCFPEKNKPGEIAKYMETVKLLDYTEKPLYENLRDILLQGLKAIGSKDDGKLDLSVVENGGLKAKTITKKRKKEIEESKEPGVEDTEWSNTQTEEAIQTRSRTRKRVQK

NCI-H1299 [14] = assay: Antitumour activity against human H1299 cells xenografted in Balb/c mouse assessed as inhibition of Rb phosphorylation at Ser 780 residue at 20 to 80 mg/kg, po administered for 3 weeks by […] based light microscopic analysis; assay type: functional, organism-based
Method in brief: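 Tumours came from the H1299 oral-dosing xenograft run for 3 weeks. Formalin-fixed, paraffin-embedded 5-µm sections were deparaffinized and rehydrated. Primary antibodies (CDK9, cyclin T1, p-Rb Ser780, RNAPII CTD Ser5, Oct4) used at 1:100 overnight at 4 °C. Biotinylated secondary for 1 h at room temperature, then ABC-peroxidase/DAB, hematoxylin counterstain and light microscopy.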

[15] = molecular target: Serine/threonine-protein kinase D2 (Homo sapiens) (UniProt Q9BZL6); assay: Inhibition of recombinant full-length human PKD2 at 1 uM using KKLNRTLSVA as substrate measured after 40 mins in presence of [gamma33P]ATP by scintillation counting method relative to control
Sequence of Serine/threonine-protein kinase D2 (Homo sapiens) (Q9BZL6 whole entry): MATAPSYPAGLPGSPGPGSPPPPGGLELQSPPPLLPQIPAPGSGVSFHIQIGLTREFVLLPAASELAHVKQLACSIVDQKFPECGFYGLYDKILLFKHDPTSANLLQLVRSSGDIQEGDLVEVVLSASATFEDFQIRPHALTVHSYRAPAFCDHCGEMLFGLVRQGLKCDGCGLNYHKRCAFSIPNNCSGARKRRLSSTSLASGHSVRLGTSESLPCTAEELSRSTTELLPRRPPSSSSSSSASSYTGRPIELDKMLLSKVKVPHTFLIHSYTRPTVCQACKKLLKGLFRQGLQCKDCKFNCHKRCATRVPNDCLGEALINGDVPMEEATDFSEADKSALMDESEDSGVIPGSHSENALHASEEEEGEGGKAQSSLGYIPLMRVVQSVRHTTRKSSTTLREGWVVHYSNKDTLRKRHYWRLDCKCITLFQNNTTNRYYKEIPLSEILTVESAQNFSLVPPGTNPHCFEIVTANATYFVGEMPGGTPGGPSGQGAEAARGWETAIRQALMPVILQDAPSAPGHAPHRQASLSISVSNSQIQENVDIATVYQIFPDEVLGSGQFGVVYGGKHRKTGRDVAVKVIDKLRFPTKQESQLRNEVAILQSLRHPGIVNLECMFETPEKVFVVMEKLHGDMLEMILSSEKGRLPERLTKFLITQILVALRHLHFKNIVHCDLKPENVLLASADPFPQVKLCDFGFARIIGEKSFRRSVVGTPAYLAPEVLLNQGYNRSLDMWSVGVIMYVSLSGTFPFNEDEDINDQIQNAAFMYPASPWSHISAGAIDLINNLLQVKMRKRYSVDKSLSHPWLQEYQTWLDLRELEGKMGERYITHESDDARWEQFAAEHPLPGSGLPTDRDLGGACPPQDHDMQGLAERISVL

NCI-H1299 [16] = assay: Downregulation of OCT4 in human H1299 cells at 0.25 to 1 uM by Western blot analysis; assay type: functional, cell-based
[17] = molecular target: Phosphatidylinositol 4-phosphate 5-kinase type-1 gamma (Homo sapiens) (UniProt O60331); assay: Inhibition of recombinant full-length human PIP5K1gamma at 1 uM using phosphatidylinositol 4-phosphate as substrate measured after 40 mins by HTRF assay relative to control
[18] = molecular target: Serine/threonine-protein kinase 33 (Homo sapiens) (UniProt Q9BYT3); assay: Inhibition of recombinant full-length human STK33 at 1 uM using myelin basic protein as substrate measured after 40 mins in presence of [gamma33P]ATP by scintillation counting method relative to control
[19] = molecular target: Insulin receptor-related protein (Homo sapiens) (UniProt P14616); assay: Inhibition of recombinant human IRR (943 to 1266 residues) at 1 uM using myelin basic protein as substrate measured after 40 mins in presence of [gamma33P]ATP by scintillation counting method relative to control
[20] = molecular target: Tyrosine-protein kinase JAK1 (Homo sapiens) (UniProt P23458); assay: Inhibition of recombinant human JAK1 (866 to end residues) at 1 uM using GEEPLYWSFPAKKK as substrate measured after 40 mins in presence of [gamma33P]ATP by scintillation counting method relative to control
Homo sapiens [21] = species: Homo sapiens; assay: Inhibition of recombinant human MARK1 V16E/T20S double mutant (2 to end residues) at 1 uM using KKKVSRSGLYRSPSMPENLNRPR as substrate measured after 40 mins in presence of [gamma33P]ATP by scintillation counting method relative to control

SMILES: CN(C)C(=O)c1cc2cnc(Nc3ccc(NC(=O)CCCCCCCN=C=S)cc3)nc2n1C1CCCC1
- inhibition [1]: -8%
- Activity (A549): Active
- inhibition [2]: 7%
- inhibition [3]: -5%
- inhibition [4]: 38%
- inhibition [5]: 8%
- inhibition [6]: 5%
- inhibition [7]: 12%
- inhibition (Homo sapiens [8]): 1%
- inhibition [9]: 17%
- inhibition [10]: -4%
- inhibition [11]: 86%
- inhibition [12]: 79%
- inhibition [13]: 0%
- Activity (NCI-H1299 [14]): Active
- inhibition [15]: -6%
- Activity (NCI-H1299 [16]): Active
- inhibition [17]: 0%
- inhibition [18]: 27%
- inhibition [19]: 3%
- inhibition [20]: 77%
- inhibition (Homo sapiens [21]): 59%
